These results are taken from PubChem BioAssay AID493195 (Broad Institute, 2011).

Where “and” joins values, the source holds several entries; their conditions need not be identical. Identical values can stand only once. Calls of active or inactive are those of the source.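 How the source made its calls: active means fitted dose curve reaching 40% activation within the tested dose range; inconclusive means no clear call, values can overlap the other calls; inactive means the rest, or activity opposite the expected rise.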

The first test concerns U2OS HRE-luciferase reporter, luminescence, HIF activation. As to the kind of experiment: HRE-luciferase reporter activators in U2OS cells, dose response, cell-based, luminescence, U2OS HRE-luc, dry powder, set 6 (AID 493195).
Conditions: not given
A digest of the protocol: (§1)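 Test system: human U2OS osteosarcoma cells stably carrying 3×HRE-luciferase reporter. Input: 6,000 cells per well. Times: 24 h compound exposure at 37 °C. Detection: Steady-Glo luciferase luminescence.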
(In a reporter assay the amount or activity of a reporter protein is the signal.)
`c1ccc(-c2ccc(CNc3nc(-c4ccccn4)nnc3-c3ccccc3)cc2)cc1`: the AC40 is 0.917 µM. Regarding `c1ccc(-c2nnc(-c3ccccn3)nc2NCc2ccccn2)cc1`, the AC40 was 18.5 µM. Same read-out and setting: next, `c1ccc(-c2cnc(Nc3nc(-c4ccccn4)nnc3-c3ccccc3)s2)cc1`: 31.4 µM; `Clc1cccc(CNc2nc(-c3ccccn3)nnc2-c2ccccc2)c1`: 1.87 µM. Same read-out and setting: next, `c1ccc(-c2nnc(-c3ccccn3)nc2NCC2CCOCC2)cc1`: 18.3 µM; `COc1ccccc1N1CCN(Cc2ccc(O)c3ncccc23)CC1`: 33 µM; `c1ccc(-c2nnc(-c3ccccn3)nc2NCCCN2CCOCC2)cc1`: 10.7 µM.

In the case of `c1ccc(-c2nnc(Nc3nc(-c4ccccn4)nnc3-c3ccccc3)s2)cc1`, the AC40 is 4.75 µM. On the same count and under the same terms, next, `c1ccc(-c2nnc(-c3ccccn3)nc2Nc2cnc3ccccc3n2)cc1`: 7.11 µM; `c1ccc(-c2cccc(CNc3nc(-c4ccccn4)nnc3-c3ccccc3)c2)cc1`: 1.27 µM.

With `O=C(NCCCn1ccnc1)c1cc(-c2ccccc2)on1`, the AC40 is 26.5 µM.

As for `Oc1ccc(CN2CCc3ccccc3C2)c2cccnc12`, the AC40 was 5.32 µM.

Turning to `c1ccc(-c2nnc(-c3ccccn3)nc2N2CCC(N3CCOCC3)CC2)cc1`, the AC40 is 8.15 µM. Consider `O=C(NCCCCO)c1cc(-c2ccccc2)on1`, for which the AC40 was 24.2 µM. `C[C@H](Nc1nc(-c2ccccn2)nnc1-c1ccccc1)C1CCCCC1`: the AC40 was 2.23 µM. For `Cc1ccc(Nc2nc(-c3ccccn3)nnc2-c2ccccc2)cn1`, the AC40 is 9.36 µM. Take `OCCCNc1nc(-c2ccccn2)nnc1-c1ccccc1`: the AC40 is 16.7 µM. Take `c1ccc(-c2nnc(-c3ccccn3)nc2N2CCC(C3CCCCC3)C2)cc1` (stereo unspecified): the AC40 is 1.78 µM. Take `c1ccc(-c2nnc(-c3ccccn3)nc2N2CCN(c3ccncc3)CC2)cc1`: the AC40 is 7.78 µM. Take `Cc1ccccc1CNc1nc(-c2ccccn2)nnc1-c1ccccc1`: the AC40 is 4.31 µM. Still for that read-out and setting: with `CC(Nc1nc(-c2ccccn2)nnc1-c1ccccc1)c1ccccc1` (stereo unspecified) the figure was 2.53 µM; with `c1ccc(-c2nnc(-c3ccccn3)nc2N2CCC(c3ccccc3)C2)cc1` (stereo unspecified), 1.54 µM. `c1ccc(-c2nnc(-c3ccccn3)nc2NCCc2ccccn2)cc1`: the AC40 was 10.1 µM. For the compound `CC(C)(C)c1ccc(CNc2nc(-c3ccccn3)nnc2-c2ccccc2)cc1`, the AC40 is 1.13 µM.

As to `c1ccc(-c2nnc(-c3ccccn3)nc2NCC2CCCCC2)cc1`, the AC40 is 4.15 µM. On to `Cc1cccc(Nc2nc(-c3ccccn3)nnc2-c2ccccc2)n1`, for which the AC40 is 11.2 µM. The same measure, in the same setting: next, `C[C@@H](Nc1nc(-c2ccccn2)nnc1-c1ccccc1)C1CCCCC1`: 4.3 µM; `c1ccc(-c2nnc(-c3ccccn3)nc2NCC2CC2)cc1`: 7.2 µM. On the same count and under the same terms, next, `Cc1cccc(CNc2nc(-c3ccccn3)nnc2-c2ccccc2)c1`: 3.83 µM. As for `c1ccc(-c2csc(Nc3nc(-c4ccccn4)nnc3-c3ccccc3)n2)cc1`, the AC40 is 24.6 µM.

Consider `Cc1ccc(CNc2nc(-c3ccccn3)nnc2-c2ccccc2)cc1C`, for which the AC40 was 1.48 µM. Regarding `c1ccc(CNc2nc(-c3ccccn3)nnc2-c2ccccc2)cc1`, the AC40 is 5.43 µM.

Take `c1ccc(CCNc2nc(-c3ccccn3)nnc2-c2ccccc2)cc1`: the AC40 is 2.14 µM.

Regarding `Oc1ccc(CN2CCC(Cc3ccccc3)CC2)c2cccnc12`, the AC40 was 26.5 µM. On to `OCC1CCN(c2nc(-c3ccccn3)nnc2-c2ccccc2)CC1`, for which the AC40 was 18.8 µM. Same read-out and setting: with `COc1ccc(CNc2nc(-c3ccccn3)nnc2-c2ccccc2)cc1` the figure was 2.51 µM.

For `CC(C)(C)CCNc1nc(-c2ccccn2)nnc1-c1ccccc1`, the AC40 was 3.35 µM and 1.68 µM. On the same count and under the same terms, next, `c1ccc(-c2nnc(-c3ccccn3)nc2NCc2cccnc2)cc1`: 20.7 µM; `COc1cccc(CNc2nc(-c3ccccn3)nnc2-c2ccccc2)c1`: 2.43 µM. Same read-out and setting: next, `c1ccc(-c2nnc(-c3ccccn3)nc2Nc2nc3ccccc3s2)cc1`: 5.02 µM; `CN1CCN(c2nc(-c3ccccn3)nnc2-c2ccccc2)CC1`: 15.8 µM; `C=CCNc1nc(-c2ccccn2)nnc1-c1ccccc1`: 6.56 µM.

For `CN(C)c1nc(-c2ccccn2)nnc1-c1ccccc1`, the AC40 is 10.5 µM.

Take `CCCCNC(=O)c1cc(-c2ccccc2)on1`: the AC40 is 28.5 µM. On to `Cc1ccc(CNc2nc(-c3ccccn3)nnc2-c2ccccc2)cc1`, for which the AC40 is 2.72 µM. As for `Oc1ccc(CNC2Cc3ccccc3C2)c2cccnc12`, the AC40 is 32.6 µM. Consider `Oc1ccc(CN2CCC3CCCCC3C2)c2cccnc12` (stereo unspecified), for which the AC40 is 21.3 µM.

Consider `c1ccc(-c2nnc(-c3ccccn3)nc2NCCN2CCOCC2)cc1`, for which the AC40 was 11.6 µM.

System in another test: not listed separately
Described as above. The following applies: U2OS HRE-luciferase reporter, luminescence, HIF activation; at 38 µM (top of the series). A digest of the protocol: as §1
Take `O=C(Nc1nnc(-c2ccccc2)s1)c1cc(-c2ccccc2)on1`: the activation is -0.274% (inactive). Regarding `O=C(NCCN1CCOCC1)c1cc(-c2ccccc2)on1`, the activation is 20.9% (inactive). As for `CC(C)(C)OC(=O)N1CCN(Cc2ccc(O)c3ncccc23)CC1`, the activation is 9.74% (inactive). The same measure, in the same setting: with `O=C(c1cc(-c2ccccc2)on1)N1CCN(c2ccncc2)CC1` the figure was -0.05% (inactive); with `CC1CN(Cc2ccc(O)c3ncccc23)CC(C)O1` (stereo unspecified), 2.48% (inactive); with `O=C(Nc1cn2ccccc2n1)c1cc(-c2ccccc2)on1`, 0.943% (inactive). Turning to `Oc1ccc(CN2CCc3ccccc3C2)c2cccnc12`, the activation is 5.7% (inactive). As to `O=C(NCCN1CCCCC1)c1cc(-c2ccccc2)on1`, the activation is 0.598% (inactive). Consider `O=C(Nc1ncc2ccccc2n1)c1cc(-c2ccccc2)on1`, for which the activation was 0.873% (inactive). Still for that read-out and setting: with `O=C(NCC1CC1)c1cc(-c2ccccc2)on1` the figure was 19.6% (inactive).

For `Cn1c(-c2ccccc2)cnc1NC(=O)c1cc(-c2ccccc2)on1`, the activation was -0.441% (inactive).

As to `CC(C)(C)CCNC(=O)c1cc(-c2ccccc2)on1`, the activation was 9.01% (inactive). Take `CN(C)CCNC(=O)c1cc(-c2ccccc2)on1`: the activation is 0.398% (inactive).

In the case of `O=C(NCC1CCCCC1)c1cc(-c2ccccc2)on1`, the activation is 1.39% (inactive). As for `Cc1cccc(NC(=O)c2cc(-c3ccccc3)on2)n1`, the activation is -0.083% (inactive). `O=C(Nc1nc2ccccc2s1)c1cc(-c2ccccc2)on1`: the activation was 0.068% (inactive). Consider `O=C(c1cc(-c2ccccc2)on1)N1CCc2cccnc21`, for which the activation is -0.142% (inactive). With `N#CC1(c2ccccc2)CCN(Cc2ccc(O)c3ncccc23)CC1`, the activation was 7.8% (inactive). Regarding `O=C(Nc1ncc(-c2ccccc2)o1)c1cc(-c2ccccc2)on1`, the activation is -0.076% (inactive).

Turning to `CN1CCN(C(=O)c2cc(-c3ccccc3)on2)CC1`, the activation is -0.469% (inactive). For `O=C(NCc1ccccc1)c1cc(-c2ccccc2)on1`, the activation is 1.19% (inactive). Still for that read-out and setting: next, `Cc1ccc(CNC(=O)c2cc(-c3ccccc3)on2)cc1`: -0.243% (inactive). As for `O=C(NC1CCc2ccccc2C1)c1cc(-c2ccccc2)on1` (stereo unspecified), the activation is 1.01% (inactive). The same measure, in the same setting: next, `O=C(Nc1nc(-c2ccccc2)cs1)c1cc(-c2ccccc2)on1`: -0.156% (inactive). The same measure, in the same setting: next, `O=C(NCCCO)c1cc(-c2ccccc2)on1`: 16.3% (inactive). Still for that read-out and setting: next, `O=C(NC1Cc2ccccc2C1)c1cc(-c2ccccc2)on1`: 0.84% (inactive); `Oc1ccc(CNC2CCc3ccccc32)c2cccnc12` (stereo unspecified): 15.9% (inactive).

As to `O=C(c1cc(-c2ccccc2)on1)N1CCC(N2CCCC2)CC1`, the activation is -0.666% (inactive). As for `O=C(c1cc(-c2ccccc2)on1)N1CCC(N2CCOCC2)CC1`, the activation was -0.46% (inactive). With `OCC1CCN(Cc2ccc(O)c3ncccc23)CC1`, the activation is 44.4% (inactive). On the same count and under the same terms, next, `Cn1c(-c2ccccc2)cnc1Nc1nc(-c2ccccn2)nnc1-c1ccccc1`: -1.62% (inactive); `Cc1cccc(CNC(=O)c2cc(-c3ccccc3)on2)c1`: -0.241% (inactive). Take `Cc1ccccc1CNC(=O)c1cc(-c2ccccc2)on1`: the activation was -0.171% (inactive). For `Cc1ccc(NC(=O)c2cc(-c3ccccc3)on2)cn1`, the activation is -0.191% (inactive). Same read-out and setting: with `Cn1c(NC(=O)c2cc(-c3ccccc3)on2)nc2ccccc21` the figure was -0.522% (inactive); with `O=C(Nc1cnc2ccccc2c1)c1cc(-c2ccccc2)on1`, 0.224% (inactive); with `O=C(Nc1ccc2ccccc2n1)c1cc(-c2ccccc2)on1`, -0.178% (inactive). In the case of `O=C(c1cc(-c2ccccc2)on1)N1CCC(CO)CC1`, the activation is 0.347% (inactive).
